{"source": "paper PMC4618641", "about": "(Pharmacology Research & Perspectives, 2015)", "key": {"[1]": {"system": "DU145TXR cells", "experiment": "Potentiation assay", "assay_type": "cell-based, human", "settings": "10 nmol/L - 25 μmol/L inhibitor, 48 h", "how_it_was_run": "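Paclitaxel-selected DU145TXR (maintained in 10 nmol/L paclitaxel) seeded, then after 48 h co-treated 48 h with 500 nmol/L paclitaxel plus inhibitor at 10 nmol/L–25 μmol/L (400X DMSO solutions), triplicate wells; parallel run without paclitaxel. MTT read at 570 minus 720 nm. Survival relative to DMSO-treated wells without inhibitor; ≥6 replicates from ≥2 experiments. PC50 from a four-parameter variable-slope fit.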"}, "[2]": {"system": "DU145TXR cells", "experiment": "Dose-dependent sensitization to paclitaxel", "assay_type": "cell-based, human", "settings": "for Synergy with paclitaxel (isobologram): DU145TXR, 5, 10, 25 μmol/L compound"}, "[3]": {"system": "DU145 cells", "experiment": "Intrinsic cytotoxicity assay", "assay_type": "cell-based, human", "settings": "for IC50: Homo sapiens, DU-145, 48 h, read-out: IC50 (compound alone, estimated)", "how_it_was_run": "(§1)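 Cells seeded at 2 × 10^4 cells/mL, grown 48 h, then exposed 48 h to test compound at 0.05–50 μmol/L from 200X DMSO solutions, with DMSO controls (n = 12/plate). PBS rinse, then fresh medium for 24 h and MTT for 4 h; A570 minus A720, blank subtracted. Survival is relative to DMSO; ≥6 replicates, ≥2 experiments. IC50 from a four-parameter fit constrained 0–100. HFL1 grown in F-12K on collagen-treated surfaces.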"}, "[4]": {"system": "P-gp", "settings": "in the presence of the transport substrate verapamil; ref Brewer et al. [2014]; cited from earlier work"}, "[5]": {"system": "P-gp", "settings": "ref Brewer et al. [2014]; cited from earlier work"}, "[6]": {"system": "DU145TXR cells", "experiment": "Reversal of resistance to doxorubicin", "assay_type": "cell-based, human", "settings": "25 μmol/L compound, data not shown"}, "[7]": {"system": "HFL1 cells", "experiment": "Intrinsic cytotoxicity assay", "assay_type": "cell-based, human", "settings": "for Decrease in cell viability: HFL1, 25 μmol/L compound, not shown; for IC50: Homo sapiens, HFL1, 48 h, read-out: IC50 (compound alone, estimated)", "how_it_was_run": "as §1"}, "[8]": {"system": "DU145TXR cells", "experiment": "Intrinsic cytotoxicity assay", "assay_type": "cell-based, human", "settings": "for IC50: Homo sapiens, 48 h, read-out: IC50 (compound alone, estimated)", "how_it_was_run": "as §1"}, "[9]": {"system": "DU145 human prostate cancer cells", "experiment": "MTT cell viability assay, chemotherapeutics on naïve DU145", "assay_type": "cell-based", "how_it_was_run": "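DU145 in RPMI-1640 with 10% FBS, seeded at 2 × 10^4 cells/mL, then after 48 h given a paclitaxel (or doxorubicin) range from 400X DMSO dilutions for 48 h. PBS rinse, fresh medium 24 h, then MTT 4 h; formazan dissolved in DMSO, read at 570 minus 720 nm. Survival relative to DMSO controls (n = 12/plate); ≥9 replicates from ≥3 experiments.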"}, "[10]": {"system": "DU145TXR cells", "experiment": "MTT cell viability assay, chemotherapeutics on multidrug-resistant DU145TXR", "assay_type": "cell-based, human"}}, "note": "Entries after “also recorded” stand apart in the source; their conditions may differ.", "data": [{"compound": "COC(=O)c1ccc(C(c2c(O)oc3ccccc3c2=O)c2c(O)oc3ccccc3c2=O)cc1", "note": "[Compound 19, methyl 4-[bis(2-hydroxy-4-oxochromen-3-yl)methyl]benzoate]", "values": [{"measurement": "Effect on sensitivity of DU145TXR to 500 nmol/L paclitaxel", "setting": "[1]", "result": "no apparent effect"}, {"measurement": "Effect on sensitivity of DU145TXR to 500 nmol/L paclitaxel", "setting": "[1]; listed as compound 19", "result": "no effect on the toxicity of paclitaxel"}, {"measurement": "Effect on cell viability in sensitization experiments", "setting": "[2]; DU145TXR, paclitaxel, 5, 10, 25 μmol/L compound", "result": "did not show any effect on cell viability"}, {"measurement": "IC50", "setting": "[3]", "result": 99, "unit": "µM"}, {"measurement": "Inhibition of verapamil-stimulated ATP hydrolysis", "setting": "[4]", "result": "inhibit ATP hydrolysis"}, {"measurement": "Effect on nucleotide binding (ESR, SL-ATP)", "setting": "[5]", "result": "directly interfered with nucleotide binding"}]}, {"compound": "Cc1cc(C)c(-c2cc(NC(=O)CSc3n[nH]c(C4CC4)n3)n(-c3ccccc3)n2)cc1C", "note": "[Compound 29, 2-[(5-cyclopropyl-1H-1,2,4-triazol-3-yl)sulfanyl]-N-[2-phenyl-5-(2,4,5-trimethylphenyl)pyrazol-3-yl]acetamide]", "values": [{"measurement": "Effect on sensitivity of DU145TXR to 500 nmol/L paclitaxel", "setting": "[1]", "result": "strongly affected the sensitivity"}, {"measurement": "Synergy with paclitaxel (isobologram)", "setting": "[2]", "result": "strong synergistic effect"}, {"measurement": "Resensitization to doxorubicin", "setting": "[6]", "result": "resensitized the MDR prostate cancer cells to doxorubicin to levels that are comparable with the naïve DU145 cell line"}, {"measurement": "Decrease in cell viability", "setting": "[7]", "result": 35, "unit": "%"}, {"measurement": "IC50", "setting": "[7]", "result": 42, "unit": "µM"}, {"measurement": "IC50", "setting": "[3]", "result": 34, "unit": "µM"}, {"measurement": "IC50", "setting": "[8]", "result": 39, "unit": "µM"}, {"measurement": "Inhibition of verapamil-stimulated ATP hydrolysis", "setting": "[4]", "result": "inhibit ATP hydrolysis"}, {"measurement": "Effect on nucleotide binding (ESR, SL-ATP)", "setting": "[5]", "result": "did not affect nucleotide-binding characteristics"}]}, {"compound": "CCC(C(=O)N1CCN(c2ccc(OC)cc2)CC1)n1nc(C)c2sc3ccccc3c2c1=O", "note": "(centres unmarked) [Compound 34, 2-[1-[4-(4-methoxyphenyl)piperazin-1-yl]-1-oxobutan-2-yl]-4-methyl-[1]benzothiolo[2,3-d]pyridazin-1-one]", "values": [{"measurement": "Effect on sensitivity of DU145TXR to 500 nmol/L paclitaxel", "setting": "[1]", "result": "strongly affected the sensitivity"}, {"measurement": "Synergy with paclitaxel (isobologram)", "setting": "[2]", "result": "strong synergistic effect"}, {"measurement": "Resensitization to doxorubicin", "setting": "[6]", "result": "resensitized the MDR prostate cancer cells to doxorubicin to levels that are comparable with the naïve DU145 cell line"}, {"measurement": "Decrease in cell viability", "setting": "[7]", "result": 23, "unit": "%"}, {"measurement": "IC50", "setting": "[7]", "result": 133, "unit": "µM"}, {"measurement": "IC50", "setting": "[3]", "result": 44, "unit": "µM"}, {"measurement": "IC50", "setting": "[8]", "result": 412, "unit": "µM"}, {"measurement": "Inhibition of verapamil-stimulated ATP hydrolysis", "setting": "[4]", "result": "inhibit ATP hydrolysis"}, {"measurement": "Effect on nucleotide binding (ESR, SL-ATP)", "setting": "[5]", "result": "directly interfered with nucleotide binding"}]}, {"compound": "CCOC(=O)C1(CCCc2ccccc2)CCCN(C(=O)c2ccc3c(c2)OCO3)C1", "note": "(centres unmarked) [Compound 45, ethyl 1-(1,3-benzodioxole-5-carbonyl)-3-(3-phenylpropyl)piperidine-3-carboxylate]", "values": [{"measurement": "Effect on sensitivity of DU145TXR to 500 nmol/L paclitaxel", "setting": "[1]", "result": "strongly affected the sensitivity"}, {"measurement": "Synergy with paclitaxel (isobologram)", "setting": "[2]", "result": "strong synergistic effect"}, {"measurement": "Resensitization to doxorubicin", "setting": "[6]", "result": "resensitized the MDR prostate cancer cells to doxorubicin to levels that are comparable with the naïve DU145 cell line"}, {"measurement": "Decrease in cell viability", "setting": "[7]", "result": 13, "unit": "%"}, {"measurement": "IC50", "setting": "[7]", "result": 62, "unit": "µM"}, {"measurement": "Cells killed", "setting": "[3]; DU145, 25 μmol/L compound, not shown", "result": 31, "unit": "%"}, {"measurement": "IC50", "setting": "[3]", "result": 41, "unit": "µM"}, {"measurement": "Cells killed", "setting": "[8]; DU145TXR, 25 μmol/L compound, not shown", "result": 36, "unit": "%"}, {"measurement": "IC50", "setting": "[8]", "result": 107, "unit": "µM"}, {"measurement": "Inhibition of verapamil-stimulated ATP hydrolysis", "setting": "[4]", "result": "inhibit ATP hydrolysis"}, {"measurement": "Effect on nucleotide binding (ESR, SL-ATP)", "setting": "[5]", "result": "directly interfered with nucleotide binding"}]}, {"compound": "CC(=O)O[C@H]1C(=O)[C@@]2(C)[C@H]([C@H](OC(=O)c3ccccc3)[C@]3(O)C[C@H](OC(=O)[C@H](O)[C@@H](NC(=O)c4ccccc4)c4ccccc4)C(C)=C1C3(C)C)[C@]1(OC(C)=O)CO[C@@H]1C[C@@H]2O", "note": "[Paclitaxel, paclitaxel]", "values": [{"measurement": "Survival at 500 nmol/L paclitaxel", "setting": "[9]", "result": "< 10", "unit": "%"}, {"measurement": "Survival at 500 nmol/L paclitaxel", "setting": "[10]; DU145TXR", "result": "> 85", "unit": "%"}, {"measurement": "IC50", "setting": "[10]; read-out: IC50 of chemotherapeutic alone, DU145TXR, 48 h incubation, MTT", "result": 3.76, "unit": "µM"}]}, {"compound": "COc1ccc(CCN(C)CCCC(C#N)(c2ccc(OC)c(OC)c2)C(C)C)cc1OC", "note": "(centres unmarked) [Verapamil, verapamil, reference compound]", "values": [{"measurement": "IC50", "setting": "[3]", "result": 75, "unit": "µM"}, {"measurement": "IC50", "setting": "[8]", "result": 207, "unit": "µM"}]}, {"compound": "COc1cccc2c1C(=O)c1c(O)c3c(c(O)c1C2=O)C[C@@](O)(C(=O)CO)C[C@@H]3O[C@H]1C[C@H](N)[C@H](O)[C@H](C)O1", "note": "[doxorubicin]", "values": [{"measurement": "Fold resistance (IC50 DU145TXR / IC50 DU145)", "setting": "[10]; DU145TXR compared to DU145", "result": "over eightfold; also recorded: about eightfold"}]}]}
